Source: PubChem BioAssay
Scp1 inh: inhibitors of human Scp-1 phosphatase | 340,000 compounds, 0.88% hits | Recombinant Scp1, phosphopeptide, malachite green phosphate absorbance | Q9GZU7 | inhibition, % at 20 µM | AID 493091;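 active = inhibition above about 50% at 20 µM, limit read from the data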;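 also: plate controls were DMSO wells with enzyme for no effect and wells lacking enzyme for full effect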
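System: SCP-1 catalytic domain; Reagent: Phospho 17-mer peptide substrate; Doses: one concentration, 20 µM, with 1.0% DMSO; Incubation: 45 min room-temperature reaction, 5 min colour, 30 min stabiliser; Signal: Phosphate-binding colour reagent, absorbance read at 630 nm.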
SUMO1 PPI mod: SUMO1-SIM interaction modulation; SUMO1 binding to a labelled peptide, TR-FRET, 1 h; inhibition, % at 20 µM; 360,000 compounds, 0.33% hits; P63165; AID 602429; in the data active = inhibition above about 37%
LMPTP inh: LMPTP (human) inhibition; P24666; 360,000 compounds, 0.22% hits; inhibition, % at 20 µM; recombinant LMPTP-A, OMFP fluorogenic substrate, fluorescence intensity; AID 651560;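 active = compounds that cut the enzyme signal by at least half of the control window in the single-dose screen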;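 also: plate controls were DMSO wells with enzyme plus substrate for no effect and substrate without enzyme for full effect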
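Assay system: LMPTP-A, protein tyrosine phosphatase of low molecular weight / Medium: pH 6.0 Bis-Tris buffer with DTT and Triton X-100 / Schedule: 50 min enzyme reaction at room temperature, protected from light / Measured by: endpoint fluorescence intensity from OMFP dephosphorylation / Read-out basis: % inhibition relative to no-enzyme and uninhibited control wells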
DNMT1 inh: DNMT1 (human) enzyme inhibition | DNMT1 molecular beacon, Hinp1I cleavage, fluorescence | inhibition (reported as % activation of signal), % at 10 µM | 360,000 compounds, 0.83% hits; in the data active = inhibition above about 50%
Rpn11 block: blocks the human proteasome subunit Rpn11; O00487; human 26S proteasome, Ub4-pepOG fluorescence polarization; 20S core pre-blocked with epoxomicin; inhibition, % at 20 µM; 360,000 compounds, 0.59% hits;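 active = inhibition at 20 µM, scaled to each plate's controls, above about 33%, limit read from the data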
STEP block: STEP (human) phosphatase inhibition; P54829; recombinant STEP, OMFP fluorogenic substrate, fluorescence; inhibition, % at 20 µM; 360,000 compounds, 0.25% hits; AID 588621;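 active = inhibition at 20 µM, scaled per plate between control wells, above about 37%, limit read from the data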;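 also: 0% = DMSO with enzyme and substrate and 100% = substrate only without enzyme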
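Measure: Control-normalized % inhibition with plate pattern correction | Test system: STEP phosphatase, cell-free reaction | Medium: pH 6.0 Bis-Tris with DTT and Tween 20 | Technique: Fluorescence, 480/540 nm | Times: Reaction 20 min, ambient temperature | Doses: Single compound dose of 20 µM, 1% DMSO final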
Rpn11 confirm: confirmation of human proteasome Rpn11 inhibitors; 1,900 compounds, 29% hits; AID 602318; shares compounds with Rpn11 block; purified human 26S proteasome, Ub4-pepOG fluorescence polarization; proteasome pretreated with epoxomicin; inhibition, % at 20 µM
MMP-2 inh: blocks human MMP-2, flagging nonselective RPN11 hits | shares compounds with Rpn11 block | recombinant MMP-2, FRET peptide cleavage fluorescence | inhibition, % at 20 µM | 1,900 compounds, 4% hits;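 also: human MMP-2 activated beforehand with APMA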
Thrombin inh: thrombin (bovine) inhibition counter-screen; bovine thrombin cleavage of Ub4-pepOG, fluorescence polarization; shares compounds with Rpn11 block; 1,900 compounds, 13% hits; inhibition, % at 20 µM;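 active = mean inhibition at least 40% at 20 µM, or signal 3 deviations below plate average, so some actives read negative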;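 also: plate controls were thrombin with DMSO for no effect and buffer wells lacking thrombin for full effect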
Starred values were filed as active, the others as inactive; i = inactive; nt = not tested or not shown; + = active, no number. Hits are enriched below; roughly 2.3% of the tested compounds scored in any of these assays. Rule as the data show it, unless noted: active = inhibition above about 40%; inactive = the rest.

SMILES | Scp1 inh | SUMO1 PPI mod | LMPTP inh | DNMT1 inh | Rpn11 block | STEP block | Rpn11 confirm | MMP-2 inh | Thrombin inh
Oc1cc(Br)ccc1C=Nc1ccc(N2CCCCC2)cc1 | -13 | 2 | 2 | 1 | 48* | 8 | 25 | -26 | 9
CCOC(=O)Cc1csc(SCC(=O)Nc2nccs2)n1 | -3 | 1 | 1 | 1 | 3 | 2 | nt | nt | nt
CSc1ccc(-c2nc(O)c3cnccn23)cc1 | -7 | -27 | -1 | 3 | -5 | -2 | nt | nt | nt
NC(=O)[C@@H]1CCCN1Cc1nc(Cc2ccccc2Cl)no1 | 0 | 1 | 0 | 2 | -4 | -2 | nt | nt | nt
Cc1ccc(/C=C(\NC(=O)c2ccccc2)C(=O)N2CCCCC2)cc1 | -4 | 1 | -1 | -3 | -6 | -4 | nt | nt | nt
CC(=O)c1ccc(OCCCC(=O)NCc2nnc3ccccn23)cc1 | -7 | -6 | 0 | -2 | -6 | 1 | nt | nt | nt
Nc1cccc2[nH]c(C(F)(F)F)nc12 | -4 | 68* | -4 | -12 | 54* | 3 | 23 | -5 | -18
N#CNC(=Nc1cccc(F)c1)SCc1ccccc1 | -1 | -2 | 0 | -1 | 47* | -3 | -24 | -28 | -25
O[C@@H]1CN(Cc2cccs2)[C@@H](c2ccc(Cl)cc2)C[C@H]1n1cc(C2CC2)nn1 | nt | 3 | 0 | -5 | -3 | -4 | nt | nt | nt
Cc1ccccc1OCc1nc2ccccc2c(=O)n1/N=C/c1c[nH]c2ccccc12 | -4 | 1 | 1 | 8 | -5 | 1 | nt | nt | nt
CCOc1ccc2nc(Nc3nc(CSc4nnnn4-c4ccccc4)cc(=O)[nH]3)nc(C)c2c1 | -4 | 3 | 4 | 0 | 38* | 4 | -3 | -18 | 6
CSC(=NC#N)N1CCN(c2ccc([N+](=O)[O-])cc2)CC1 | 5 | -20 | 1 | -4 | -1 | 2 | nt | nt | nt
c1ccc(CNc2nc(NCC3CC3)nc3cc(-c4ccccc4)sc23)cc1 | nt | -5 | 5 | -2 | -6 | 11 | nt | nt | nt
COc1ccc(-c2cc(NC=O)c3ncc(-c4ccc(C(C)=O)cc4)n3c2)cn1 | nt | -6 | 3 | -7 | 55* | 1 | 26 | -9 | 11
CCN(c1ccc(NC(=O)COC(=O)C(C)N=C2NS(=O)(=O)c3ccccc32)cc1)C(C)C (centres undefined) | -3 | 2 | 1 | -7 | 2 | -3 | nt | nt | nt
CCn1nc(C)c(CN2CCC(Oc3ccc(C(=O)N4CCCC4)cc3)CC2)c1C | -3 | 3 | -1 | 2 | 0 | -1 | nt | nt | nt
COc1cc(/C=N/NC(=O)c2cccnc2)ccc1OCC(=O)Nc1ccccc1Cl | 12 | 86* | 4 | 35 | 142* | 19 | + | i | -9
O=C(O)CN1C(=O)/C(=C\c2cc(Br)ccc2OCc2ccc(F)cc2)SC1=S | 8 | 8 | 4 | 24 | 3 | 6 | nt | nt | nt
O=C(CSc1ncccc1C(=O)O)c1cccc(C(F)(F)F)c1 | 1 | 1 | -2 | -1 | 121* | 10 | -4 | -27 | -12
Cc1ccnc2nc(C(=O)Nc3ccc(N4CCOCC4)cc3)nn12 | -2 | 6 | 0 | -3 | 133* | 0 | -5 | -49 | -10
Cc1nn(-c2ccccc2)c(Cl)c1/C=C1\SC(=S)NC1=O | -6 | 14 | 1 | 1 | 48* | -1 | -7 | 14 | -7
